Activity calls are given as the source filed them. No cut-off for these calls is given here.

The test system of data set [1] is A549. The data set can be described thus: Cytotoxicity against human A549 cells after 48 hrs by alamar blue assay. The format is functional, cell-based. The note with it: A549, 48 h. (Resazurin is reduced to fluorescent resorufin, in cell work by metabolically active cells.)
The subject of data set [2] is A549. As to the kind of experiment: Induction of apoptosis in human A549 cells assessed as cleavage of caspase-8 at 5 uM after 36 hrs by Western blotting. Type of data set: functional, cell-based.
The subject of data set [3] is A549. The data set can be described thus: Induction of apoptosis in human A549 cells assessed as increase of p53 protein level at 5 uM after 8 hrs by Western blotting. The format is functional, cell-based. An outline of the steps:
(§1)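 A549 cells given 5 μM or 0.1% DMSO for 0-16 h; SDS lysates run on SDS-PAGE, transferred to PVDF, blocked in 5% milk PBST, primary antibody overnight, HRP secondary and chemiluminescence. p53, p21 and actin probed; one of three repeats shown.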
(In general: In western blotting, separated proteins are transferred to a membrane and probed.)

Data set [4] has as its system A549. The data set can be described thus: Induction of apoptosis in human A549 cells assessed as loss of mitochondrial cytochrome c at 5 uM after up to 48 hrs by Western blotting. The format is functional, cell-based. An outline of the steps: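 A549 cells treated 5 μM or 0.1% DMSO for 36 or 48 h. Cells homogenized in sucrose/HEPES buffer A on ice, then spun at 750g twice and 10000g for 60 min at 4 °C; pellet taken as mitochondrial fraction, supernatant as cytosolic. Cytochrome c in each fraction by Western blot. One of three repeats shown.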

For data set [5], the system named is A549. The data set can be described thus: Induction of autophagy in human A549 cells assessed as acridine orange stain incorporation at 5 uM after 24 hrs by fluorescence microscopic analysis. The format is functional, cell-based.
Data set [6] concerns Mus musculus. As to the kind of experiment: Toxicity in human A549 cells xenografted BALB/c nude mouse assessed as histological changes in liver at 3 mg/kg, sc qd for 5 days. Type of data set: organism-based. Further details: dose 3 mg/kg, route subcutaneous. As to conditions: in vivo, 120 h. An outline of the steps:
(§2)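 Xenograft setting: female athymic BALB/c nu/nu mice bearing sc A549 tumors (80-120 mm3 at day 0), six per group, daily sc dosing days 0-4 in 20% Tween 80 in saline; vehicle controls. Body weight recorded three times weekly up to days 21-28. Brain, liver and kidney fixed in 4% formalin, paraffin-embedded and sectioned for histology.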

The test system of data set [7] is A549. The data set can be described thus: Induction of apoptosis in human A549 cells assessed as increase of Bak protein level at 5 uM after 36 hrs by Western blotting. The format is functional, cell-based. The method, boiled down:
(§3)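 A549 cells exposed 0-10 μM or 0.1% DMSO for 36 h; lysed in SDS sample buffer, boiled, SDS-PAGE, PVDF transfer, blocked in 5% milk PBST, primary antibody overnight, HRP secondary with chemiluminescence. Probed for pro-caspase 3, pro-caspase 9, PARP, Bcl-2, Bax, Bak, actin. One of three repeats shown.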

Data set [8] relates to A549. The data set can be described thus: Induction of apoptosis in human A549 cells assessed as decrease of procaspase-9 level after 36 hrs by Western blotting. The format is functional, cell-based. An outline of the steps: as §3
Data set [9] can be described thus: Cytotoxicity against human BEAS2B cells uo to 80 uM after 48 hrs by alamar blue assay. The format is cell-based. As to conditions: beas-2b. An outline of the steps: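 Beas-2b cells seeded at 5000/well in RPMI 1640 + 10% FBS, 24 h at 37 °C, 5% CO2; then treated 0-80 μM in triplicate per concentration, 0.1% DMSO final, 48 h. Viability read by Alamar Blue per manufacturer's protocol; mean ± SE of three separate experiments.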

Data set [10] relates to A549. The data set can be described thus: Induction of apoptosis in human A549 cells assessed as reduction of Bcl-2 protein level at 5 uM after 36 hrs by Western blotting. The format is functional, cell-based. An outline of the steps: as §3
Data set [11] has as its system A549. The data set can be described thus: Induction of apoptosis in human A549 cells assessed as increase in DNA breaks at 5 uM after 24 hrs by flow cytometry based TUNEL assay. The format is functional. The method, boiled down: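 A549 cells exposed to 5 μM for various times. 5 × 10^5 cells fixed in 1% paraformaldehyde and 70% ethanol, TdT reaction with DIG-dUTP 30 min at 37 °C, anti-DIG-fluorescein 30 min in the dark, then PI (5 μg/mL) plus RNase A (100 μg/mL) 30 min; fluorescence by flow cytometry. One of three repeats shown.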
(Flow cytometry measures light scatter and fluorescence of single cells or particles in a stream.)

Data set [12] concerns A549. As to the kind of experiment: Antitumor activity against human A549 cells xenografted in BALB/c nude mouse assessed as increase in activated caspase-3 protein expression in tumor at 3 mg/kg, sc qd for 5 days by immunohistochemistry. Type of data set: functional, organism-based. Set-up: dose 3 mg/kg. The method, boiled down: (§4)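 Female athymic BALB/c nu/nu mice, 6-8 weeks, 18-22 g; 1 × 10^7 A549 cells implanted sc on back. At 80-120 mm3 tumors, randomized (six per group, day 0); daily sc dosing days 0-4 in 20% Tween 80/saline, >1.5 cm from tumor; vehicle controls. Tumor L and W measured to day 21-28; TV = (L × W2)/2, RTV = TVn/TV0. Activated caspase-3 immunohistochemistry on formalin-fixed paraffin tumor sections (day 28 after inoculation).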

Data set [13] concerns A549. The data set can be described thus: Induction of apoptosis in human A549 cells assessed as increase of Bax protein level at 5 uM after 36 hrs by Western blotting. Type of data set: functional, cell-based. An outline of the steps:
as §3

For data set [14], the system named is A549. The data set can be described thus: Induction of apoptosis in human A549 cells assessed as blockade of sub-G1 phase increase at 5 uM after 36 hrs using propidium iodide staining by flow cytometry in presence of Z-VAD-fmk. The format is functional, cell-based. The method, boiled down: (§5)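 Ethanol-fixed cells stained with RNase (200 μg/mL) and PI (10 μg/mL) 30 min; sub-G1 population by flow cytometry on ≥10 000 cells; mean ± SE of three experiments.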

Data set [15] deals with A549. As to the kind of experiment: Induction of apoptosis in human A549 cells assessed as loss of mitochondria membrane potential at 5 uM after up to 48 hrs using 3,3'-diethyloxacarbocyanine iodide staining by flow cytometry. The format is functional, cell-based. An outline of the steps:
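A549 cells treated with 5 μM or 0.1% DMSO for indicated times; 5 × 10^5 cells stained with 50 nM DiOC2(3), 15 min, 37 °C, dark, washed in cold PBS. Flow cytometry, excitation 488 nm, emission 525 nm (FL-1); low-uptake cells scored as mitochondrial damage against untreated controls. One of three repeats shown.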

In data set [16] the test system is A549. As to the kind of experiment: Induction of apoptosis in human A549 cells assessed as increase of p53 protein level at 5 uM after 2 hrs by Western blotting. The format is functional, cell-based. The method, boiled down: as §1
For data set [17], the system named is A549. As to the kind of experiment: Antitumor activity against human A549 cells xenografted in BALB/c nude mouse assessed as inhibition of tumor growth at 3 mg/kg, sc qd for 5 days. The format is functional, organism-based. Further details: dose 3 mg/kg. The method, boiled down: as §4
In data set [18] the test system is Mus musculus. As to the kind of experiment: Toxicity in human A549 cells xenografted BALB/c nude mouse assessed as histological changes in brain at 3 mg/kg, sc qd for 5 days. Type of data set: organism-based. Further details: dose 3 mg/kg, route subcutaneous. As to conditions: in vivo, 120 h. An outline of the steps:
as §2

Data set [19] concerns Mus musculus. As to the kind of experiment: Toxicity in human A549 cells xenografted BALB/c nude mouse assessed as histological changes in kidney at 3 mg/kg, sc qd for 5 days. The format is organism-based. Further details: dose 3 mg/kg, route subcutaneous. As to conditions: in vivo, 120 h. The method, boiled down: as §2
The test system of data set [20] is A549. The data set can be described thus: Induction of apoptosis in human A549 cells assessed as cleavage of PARP at 5 uM after 36 hrs by Western blotting. The format is functional, cell-based.
For data set [21], the system named is A549. As to the kind of experiment: Induction of apoptosis in human A549 cells assessed as blockade of sub-G1 phase increase at 5 uM after 36 hrs using propidium iodide staining by flow cytometry in presence of N-acetyl-cysteine. Type of data set: functional, cell-based. An outline of the steps:
as §5

For data set [22], the system named is A549. The data set can be described thus: Cell cycle arrest in human A549 cells assessed as accumulation at sub-G1 phase after 48 hrs using propidium iodide staining by flow cytometry. Type of data set: functional, cell-based. The method, boiled down: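 A549 cells treated 0-5 μM (0.31-5 μM) or 0.1% DMSO vehicle for 48 h. 5 × 10^5 cells fixed in 70% ethanol on ice ≥2 h, stained with RNase (200 μg/mL) and PI (10 μg/mL) 30 min at room temperature; sub-G1 fraction by flow cytometry, ≥10 000 cells per sample; mean ± SE of three experiments.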

Data set [23] has as its system A549. As to the kind of experiment: Induction of apoptosis in human A549 cells assessed as blockade of sub-G1 phase increase at 5 uM after 36 hrs using propidium iodide staining by flow cytometry in presence of 4,4'-diisothiocyano- 2,2'-stilbenedisulfonic acid. Type of data set: functional, cell-based. The method, boiled down: as §5
Data set [24] has as its system Mus musculus. The data set can be described thus: Toxicity in human A549 cells xenografted BALB/c nude mouse assessed as change in body weight at 3 mg/kg, sc qd for 5 days. Type of data set: organism-based. The note with it: in vivo, 120 h. Set-up: dose 3 mg/kg, route subcutaneous. An outline of the steps: as §2
Data set [25] deals with A549. The data set can be described thus: Induction of apoptosis in human A549 cells assessed as decrease of procaspase-3 level after 36 hrs by Western blotting. Type of data set: functional, cell-based. An outline of the steps: as §3

Take `CCCCc1c(OC)cc(/C=C/C=C/C=C/C=C/c2[nH]ccc2Cl)oc1=O`: the IC50 – broadly, the concentration at which inhibition is half-maximal – with A549 [1] is 5 µM.
Turning to `CCCCc1c(OC)cc(/C(C)=C/C=C/C=C/C=C/c2[nH]ccc2Cl)oc1=O`, the result with A549 [2], in the data set on A549 [5], with A549 [13], with A549 [21] and in the data set with A549 [23] was inactive. The outcome in the data set with A549 [3], in the data set on A549 [4], in the data set with A549 [7], with A549 [10], in the data set with A549 [12] and in the data set with A549 [14] was Active. The result in the data set on A549 [15], in the data set on A549 [16], in the data set on A549 [17] and in the data set on A549 [20] was Active. The compound also gave an IC50 in the data set on A549 [1] of 0.01 µM. Besides, the Activity entry in the data set with Mus musculus [6] is “Non-toxic”; with A549 [8], “Dose-dependent effect”; in [9], “Non-toxic”; with A549 [11] it was 47%; in the data set on Mus musculus [18], “Non-toxic”; with Mus musculus [19], “Non-toxic”. Further, the values for the Activity entry with A549 [22], in the data set with Mus musculus [24] and in the data set with A549 [25] were “Dose-dependent effect”, “Non-toxic” and “Dose-dependent effect”, respectively.
On to `O=c1cc(O)cc(/C=C/C=C/C=C/C=C/c2[nH]ccc2Cl)o1`, for which, in the data set with A549 [1], the IC50 was above 20 µM.
In turn, `COc1cc(/C=C/C=C/C=C/C=C/c2sccc2Cl)oc(=O)c1` registered an IC50 with A549 [1] above 20 µM.
Still for that read-out and setting: then `COc1cc(/C(C)=C/C=C/C=C/C=C/c2[nH]ccc2Cl)oc(=O)c1`, with 2.5 µM; and `COc1cc(/C=C/C=C/C=C/C=C/c2[nH]ccc2Cl)oc(=O)c1C` [AUXARCONJUGATIN A], with 1.2 µM; and `C/C=C/C=C/C=C/C=C/c1cc(OC)c(C)c(=O)o1`, with above 20 µM.
Consider `COc1cc(/C=C/C=C/C=C/C=C/c2cccc(Cl)c2)oc(=O)c1C`, for which the concentration for half-maximal inhibition (IC50) in the data set with A549 [1] is above 20 µM.
Still for that read-out and setting: the figure for `CC\C(=C/C=C/C=C/C=C/c1[nH]ccc1Cl)c1cc(OC)c(C)c(=O)o1` is 5.6 µM.
For the compound `COc1cc(/C=C/C=C/C=C/C=C/c2[nH]ccc2Cl)oc(=O)c1` [AUXARCONJUGATIN B], the result in the data set with A549 [2], with A549 [5], in the data set on A549 [13], in the data set on A549 [21] and in the data set on A549 [23] was inactive. The outcome in the data set with A549 [4], in the data set on A549 [7], in the data set on A549 [10], in the data set on A549 [14], with A549 [15] and in the data set on A549 [20] was Active. For the same compound, 0.6 µM corresponded to half-maximal inhibition with A549 [1] (IC50). Also, the Activity result was “Dose-dependent effect” in the data set on A549 [8]; “Non-toxic” in [9]; 42% with A549 [11]; “Dose-dependent effect” with A549 [22]; “Dose-dependent effect” in the data set on A549 [25].
In turn, `COc1cc(/C=C/C=C/C=C/C=C/c2sccc2Cl)oc(=O)c1C` yielded an IC50 in the data set with A549 [1] above 20 µM.
In the data set on A549 [1], `COc1cc(/C=C/C=C/C=C/C=C/c2c(Cl)ccn2S(C)(=O)=O)oc(=O)c1C` yielded an IC50 above 20 µM.
Consider `COc1cc(/C=C/C=C/C=C/C=C/c2ccccc2Cl)oc(=O)c1C`, for which the IC50 with A549 [1] was above 20 µM.
With `Cc1c(O)cc(/C=C/C=C/C=C/C=C/c2[nH]ccc2Cl)oc1=O`, in the data set with A549 [1], the IC50 was above 20 µM.
For the compound `COc1cc(/C(C)=C/C=C/C=C/C=C/c2[nH]ccc2Cl)oc(=O)c1C`, the half-inhibitory concentration (IC50) with A549 [1] amounted to 5.2 µM.
